According to ChEMBL document CHEMBL5724801, “EUbOPEN Chemogenomics Library - Multiplex” (2024):
Where “and” joins values, the source holds several entries; their conditions need not be identical. Equal entries are not always repeated. Non-standard residues stand in square brackets, D forms with d. Residues, ends and D or L forms follow the SMILES beside them.

Assays:
Fibroblast = assay: Multiplex assay against human fibroblast; assay type: toxicity, cell-based
In short: (§1)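 On a CQ1 microscope at 37°C and 5% CO2, live cells were imaged after compound addition. They had been stained at seeding with Hoechst33342, BioTracker Green Microtubule Cytoskeleton Dye, MitoTracker Red and Annexin V Alexa Fluor 680. CellPathfinder machine-learning gating assigned cells to Hoechst high-intensity objects or normal cells, normal cells to healthy, pyknosed or fragmented nuclei, and pyknosed cells to mitotic or apoptotic. Tubulin, mitochondrial-mass and membrane-permeability phenotypes are per cents of healthy-nucleus cells.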

HEK-293T = assay: Multiplex assay against HEK293T; assay type: toxicity, cell-based; details: human; in short: as §1
[1] = 12 h, 1 µM, compound concentration 1 uM
[2] = 12 h, 10 µM, compound concentration 10 uM
[3] = 24 h, 1 µM, compound concentration 1 uM
[4] = 24 h, 10 µM, compound concentration 10 uM
[5] = 48 h, 1 µM, compound concentration 1 uM
[6] = 48 h, 10 µM, compound concentration 10 uM

In the case of CC(C)C[C@@H]1NC(=O)[C@@H](C(C)C)NC(=O)[C@@H]2CCCN2C(=O)[C@@H](CC(=O)O)NC(=O)[C@@H](Cc2c[nH]c3ccccc23)NC1=O [BQ-123] (cyclo(L[dW][dD]P[dV])), the “Population Apoptotic (%)” value (Fibroblast; [1]) is reported as 57% and 21%, the “Population Fragmented Nuclei (%)” value (Fibroblast; [1]) is reported as 18% and 22% and the “Population Healthy Nuclei (%)” value (Fibroblast; [1]) is reported as 68% and 58%. The “Population Hoechst High Intensity Objects (%)” value (Fibroblast; [1]) was 0% and 3%, the “Population Membrane Permeable-Phenotype (%)” value (Fibroblast; [1]) was 1% and 5% and the “Population Mitochondria Different-Phenotype (%)” value (Fibroblast; [1]) was 11% and 2%. The “Population Mitotic Cells (%)” value (Fibroblast; [1]) was 42% and 78%, the “Population Normal (%)” value (Fibroblast; [1]) was 100% and 96% and the “Population Pyknosed Nuclei (%)” value (Fibroblast; [1]) was 13% and 18%. The “Population Tubulin-Different-Phenotype (%)” value (Fibroblast; [1]) was 31%, the “Total Cell Count” value (Fibroblast; [1]) was 105 and 157 and the “Population Apoptotic (%)” value (Fibroblast; [2]) was 48% and 33%. For the same compound, the “Population Fragmented Nuclei (%)” value (Fibroblast; [2]) was 15% and 30%, the “Population Healthy Nuclei (%)” value (Fibroblast; [2]) was 65% and 48% and the “Population Hoechst High Intensity Objects (%)” value (Fibroblast; [2]) was 2%. The “Population Membrane Permeable-Phenotype (%)” value (Fibroblast; [2]) was 0% and 4%, the “Population Mitochondria Different-Phenotype (%)” value (Fibroblast; [2]) was 9% and 3% and the “Population Mitotic Cells (%)” value (Fibroblast; [2]) was 52% and 66%. The “Population Normal (%)” value (Fibroblast; [2]) was 97%, the “Population Pyknosed Nuclei (%)” value (Fibroblast; [2]) was 18% and 20% and the “Population Tubulin-Different-Phenotype (%)” value (Fibroblast; [2]) was 33% and 46%. The “Total Cell Count” value (Fibroblast; [2]) was 136 and 134, the “Population Apoptotic (%)” value (Fibroblast; [3]) was 53% and 24% and the “Population Fragmented Nuclei (%)” value (Fibroblast; [3]) was 19% and 23%. The “Population Healthy Nuclei (%)” value (Fibroblast; [3]) was 66% and 57%, the “Population Hoechst High Intensity Objects (%)” value (Fibroblast; [3]) was 1% and 6% and the “Population Membrane Permeable-Phenotype (%)” value (Fibroblast; [3]) was 0% and 3%. The “Population Mitochondria Different-Phenotype (%)” value (Fibroblast; [3]) was 5% and 3%, the “Population Mitotic Cells (%)” value (Fibroblast; [3]) was 46% and 75% and the “Population Normal (%)” value (Fibroblast; [3]) was 98% and 93%. The “Population Pyknosed Nuclei (%)” value (Fibroblast; [3]) was 14% and 18%, the “Population Tubulin-Different-Phenotype (%)” value (Fibroblast; [3]) was 24% and 25% and the “Total Cell Count” value (Fibroblast; [3]) was 107 and 166. For the same compound, the “Population Apoptotic (%)” value (Fibroblast; [4]) was 50% and 29%, the “Population Fragmented Nuclei (%)” value (Fibroblast; [4]) was 19% and 27% and the “Population Healthy Nuclei (%)” value (Fibroblast; [4]) was 64% and 50%. The “Population Hoechst High Intensity Objects (%)” value (Fibroblast; [4]) was 8% and 0%, the “Population Membrane Permeable-Phenotype (%)” value (Fibroblast; [4]) was 1% and 11% and the “Population Mitochondria Different-Phenotype (%)” value (Fibroblast; [4]) was 5% and 3%. The “Population Mitotic Cells (%)” value (Fibroblast; [4]) was 50% and 70%, the “Population Normal (%)” value (Fibroblast; [4]) was 91% and 99% and the “Population Pyknosed Nuclei (%)” value (Fibroblast; [4]) was 15% and 22%. The “Population Tubulin-Different-Phenotype (%)” value (Fibroblast; [4]) was 32% and 50%, the “Total Cell Count” value (Fibroblast; [4]) was 123 and the “Population Apoptotic (%)” value (Fibroblast; [5]) was 50% and 52%. The “Population Fragmented Nuclei (%)” value (Fibroblast; [5]) was 18% and 28%, the “Population Healthy Nuclei (%)” value (Fibroblast; [5]) was 70% and 56% and the “Population Hoechst High Intensity Objects (%)” value (Fibroblast; [5]) was 3% and 4%. For the same compound, the “Population Membrane Permeable-Phenotype (%)” value (Fibroblast; [5]) was 0% and 2%, the “Population Mitochondria Different-Phenotype (%)” value (Fibroblast; [5]) was 12% and 4% and the “Population Mitotic Cells (%)” value (Fibroblast; [5]) was 50% and 48%. The “Population Normal (%)” value (Fibroblast; [5]) was 96% and 95%, the “Population Pyknosed Nuclei (%)” value (Fibroblast; [5]) was 11% and 15% and the “Population Tubulin-Different-Phenotype (%)” value (Fibroblast; [5]) was 25% and 39%. The “Total Cell Count” value (Fibroblast; [5]) was 109 and 172, the “Population Apoptotic (%)” value (Fibroblast; [6]) was 70% and 46% and the “Population Fragmented Nuclei (%)” value (Fibroblast; [6]) was 26% and 45%. The “Population Healthy Nuclei (%)” value (Fibroblast; [6]) was 59% and 42%, the “Population Hoechst High Intensity Objects (%)” value (Fibroblast; [6]) was 5% and 6% and the “Population Membrane Permeable-Phenotype (%)” value (Fibroblast; [6]) was 1% and 9%. For the same compound, the “Population Mitochondria Different-Phenotype (%)” value (Fibroblast; [6]) was 5% and 3%, the “Population Mitotic Cells (%)” value (Fibroblast; [6]) was 29% and 53% and the “Population Normal (%)” value (Fibroblast; [6]) was 94% and 93%. For the same compound, the “Population Pyknosed Nuclei (%)” value (Fibroblast; [6]) was 13% and 12%, the “Population Tubulin-Different-Phenotype (%)” value (Fibroblast; [6]) was 38% and 51% and the “Total Cell Count” value (Fibroblast; [6]) was 129 and 130. The “Population Apoptotic (%)” value (HEK-293T; [1]) was 46%, the “Population Fragmented Nuclei (%)” value (HEK-293T; [1]) was 7% and 5% and the “Population Healthy Nuclei (%)” value (HEK-293T; [1]) was 80% and 82%. The “Population Hoechst High Intensity Objects (%)” value (HEK-293T; [1]) was 4% and 7%, the “Population Membrane Permeable-Phenotype (%)” value (HEK-293T; [1]) was 0% and the “Population Mitochondria Different-Phenotype (%)” value (HEK-293T; [1]) was 39% and 59%. For the same compound, the “Population Mitotic Cells (%)” value (HEK-293T; [1]) was 53%, the “Population Normal (%)” value (HEK-293T; [1]) was 95% and 92% and the “Population Pyknosed Nuclei (%)” value (HEK-293T; [1]) was 11%. For the same compound, the “Population Tubulin-Different-Phenotype (%)” value (HEK-293T; [1]) was 32% and 19%, the “Total Cell Count” value (HEK-293T; [1]) was 376 and 392 and the “Population Apoptotic (%)” value (HEK-293T; [2]) was 30% and 71%. For the same compound, the “Population Fragmented Nuclei (%)” value (HEK-293T; [2]) was 7% and 5%, the “Population Healthy Nuclei (%)” value (HEK-293T; [2]) was 78% and the “Population Hoechst High Intensity Objects (%)” value (HEK-293T; [2]) was 7% and 11%. The “Population Membrane Permeable-Phenotype (%)” value (HEK-293T; [2]) was 0%, the “Population Mitochondria Different-Phenotype (%)” value (HEK-293T; [2]) was 48% and 65% and the “Population Mitotic Cells (%)” value (HEK-293T; [2]) was 69% and 28%. The “Population Normal (%)” value (HEK-293T; [2]) was 92% and 88%, the “Population Pyknosed Nuclei (%)” value (HEK-293T; [2]) was 14% and 16% and the “Population Tubulin-Different-Phenotype (%)” value (HEK-293T; [2]) was 31% and 22%. The “Total Cell Count” value (HEK-293T; [2]) was 387 and 265, the “Population Apoptotic (%)” value (HEK-293T; [3]) was 26% and 40% and the “Population Fragmented Nuclei (%)” value (HEK-293T; [3]) was 10% and 7%. For the same compound, the “Population Healthy Nuclei (%)” value (HEK-293T; [3]) was 79% and 82%, the “Population Hoechst High Intensity Objects (%)” value (HEK-293T; [3]) was 3% and 5% and the “Population Membrane Permeable-Phenotype (%)” value (HEK-293T; [3]) was 0%. For the same compound, the “Population Mitochondria Different-Phenotype (%)” value (HEK-293T; [3]) was 27% and 35%, the “Population Mitotic Cells (%)” value (HEK-293T; [3]) was 73% and 59% and the “Population Normal (%)” value (HEK-293T; [3]) was 96% and 94%. For the same compound, the “Population Pyknosed Nuclei (%)” value (HEK-293T; [3]) was 9% and the “Population Tubulin-Different-Phenotype (%)” value (HEK-293T; [3]) was 21% and 14%.
